Screening data as filed in PubChem BioAssay.
Sampled rows, rich in hits. Any-hit rate of the full collection: about 2.5%.
SENP7 inh: inhibitors of human SENP7 protease | inhibition, % at 5 µM | 330,000 compounds, 1.5% hits | AID 434973 | Q9BQF6 | recombinant SENP7, Z-RLRGG-aminoluciferin luminescence, 40 min;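 active means inhibition above about 50% at the single test dose, limit read from the data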;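 further: plate controls were DMSO with enzyme for no effect and no enzyme buffer wells for full effect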
SENP8 block-1: SENP8 protease inhibition. Q96LD8. purified SENP8, Z-RLRGG-aminoluciferin cleavage, luminescence. inhibition, % at 10 µM. 330,000 compounds, 1.2% hits. AID 2540; in the data active means inhibition above about 50%
SENP8 block-2: SENP8 (human) protease inhibition. 360,000 compounds, 0.64% hits. inhibition, % at 20 µM. recombinant SENP8, Nedd8 substrate fluorescence. Q96LD8. AID 602440; in the data active means inhibition mostly above about 40%, no sharp cut-off; inactive means mostly below about 27%
SENP6 block: blocks the human protease SENP6. Recombinant SENP6 catalytic domain, aminoluciferin luminescence. inhibition, % at 10 µM. 330,000 compounds, 1.8% hits. AID 2599;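 active means inhibition above about 50% at the single tested dose, limit read from the data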;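 further: plate controls were DMSO wells with enzyme for no effect and DMSO wells lacking enzyme for full effect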
Target sequence (Q9GZR1 628-1112 limits assumed): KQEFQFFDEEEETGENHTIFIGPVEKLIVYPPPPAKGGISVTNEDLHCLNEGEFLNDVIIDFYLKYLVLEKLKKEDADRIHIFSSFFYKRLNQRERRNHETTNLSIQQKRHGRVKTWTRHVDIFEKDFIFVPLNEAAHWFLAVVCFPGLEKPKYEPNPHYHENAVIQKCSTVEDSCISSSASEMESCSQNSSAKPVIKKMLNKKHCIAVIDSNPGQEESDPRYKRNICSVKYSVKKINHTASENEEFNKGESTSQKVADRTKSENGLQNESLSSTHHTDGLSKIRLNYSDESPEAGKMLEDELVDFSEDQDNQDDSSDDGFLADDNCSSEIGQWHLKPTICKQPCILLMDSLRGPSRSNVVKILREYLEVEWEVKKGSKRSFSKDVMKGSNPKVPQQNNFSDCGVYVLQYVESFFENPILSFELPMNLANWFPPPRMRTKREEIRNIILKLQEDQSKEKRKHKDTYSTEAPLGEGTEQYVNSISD
SENP1 inh: SENP1 (human) catalytic domain inhibition | recombinant SENP1 catalytic domain, CyPet-SUMO1-YPet FRET cleavage | inhibition, % at 10 µM | 360,000 compounds, 0.21% hits;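 active means inhibition at least 30% at 10 µM, raw YFP signal under a set limit, fluorescence ratio 0.5 to 1.5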;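 further: 0% = enzyme with DMSO and 100% = no enzyme wells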
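system = hSENP1 catalytic domain, recombinant | reagent = SFCypet-SUMO1-SFYpet substrate at 25 nM | doses = one dose per compound, 10 µM, 0.5% DMSO | incubation = enzyme reaction for 50 min at room temperature, dark | measured by = FRET, CFP and YFP emission | controls = no-enzyme low, enzyme-DMSO high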
SENP8 confirm: human SENP8 inhibition, confirmed; shares compounds with SENP7 inh; Recombinant SENP8, Z-RLRGG-aminoluciferin luminescence, 60 min; inhibition, % at 12.5 µM; 6,200 compounds, 40% hits;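 active means mean inhibition across replicates above about 50%, limit read from the data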
SENP6 conf: human SENP6 inhibition, confirmed | shares compounds with SENP7 inh | recombinant SENP6, Z-RLRGG-aminoluciferin luminescence | inhibition, % at 12.5 µM | 6,200 compounds, 58% hits | AID 488915
SENP7 conf: human SENP7 inhibition, confirmed | shares compounds with SENP7 inh | recombinant SENP7, Z-RLRGG-aminoluciferin luminescence, 40 min | inhibition, % at 12.5 µM | 6,200 compounds, 69% hits
Casp3 SENP sel: inhibits human caspase-3 in SENP selectivity test | shares compounds with SENP7 inh | purified caspase-3, Z-DEVD-aminoluciferin luminescence, 60 min | inhibition, % at 12.5 µM | 6,200 compounds, 60% hits | AID 488918;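 active means mean inhibition above about 50%, limit read from the data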;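 further: plate controls were enzyme with DMSO for no effect and wells without caspase-3 for full effect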
Luc interf: luminescence interference (SENP counter-screen); inhibition, % at 12.5 µM; shares compounds with SENP7 inh; 6,200 compounds, 39% hits; Pre-incubated SENP8/Z-RLRGG-aminoluciferin, luciferase luminescence interference;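 active means mean inhibition above about 50% when retested at one dose, limit read from the data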;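 further: plate controls were DMSO wells with completed reaction for no effect and substrate without enzyme for full effect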
An asterisk follows results filed as active; nt = not tested or not shown.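 How the source made its calls, unless noted: active means mean inhibition above about 50% in the one-dose retest (limit read from the data); inactive means the rest.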

SMILES	SENP7 inh	SENP8 block-1	SENP8 block-2	SENP6 block	SENP1 inh	SENP8 confirm	SENP6 conf	SENP7 conf	Casp3 SENP sel	Luc interf
O=C(CSc1ncccc1-c1nc2ccccc2[nH]1)NCc1ccco1	-2	7	-247	11	-16	nt	nt	nt	nt	nt
COc1cccc(NC(=O)COc2ccccc2C(N)=O)c1	39	38	14	65*	2	30	27	71*	75*	52*
CCOC(=O)c1cccc(NC(=O)c2ccccc2C)c1	8	-6	-6	-9	1	nt	nt	nt	nt	nt
O=C(O)c1cccc(NC(=O)c2ccc(COc3ccc(Cl)cc3)cc2)c1	29	53*	2	70*	2	44	43	59*	8	15
O=C(/C=C/c1ccccc1[N+](=O)[O-])Nc1ccccc1	87*	81*	3	90*	0	83*	82*	94*	81*	81*
CCOC(=O)C(Oc1ccc(=O)n(-c2ccccc2)n1)C(C)=O (stereo not drawn)	84*	-5	10	-22	0	7	10	7	4	2
Nc1nc2c(-c3ccc(Br)cc3)nnn2c2ccccc12	70*	-7	-286	-5	-22	-1	2	-1	0	-4
O=C(Nc1ccc(F)c(Cl)c1)c1ccccc1	83*	77*	-2	78*	-1	84*	82*	95*	78*	54*
CCOC(=O)CNC(=O)Cn1cnc2c(nnn2-c2ccc(OC)cc2)c1=O	8	4	14	9	3	nt	nt	nt	nt	nt
CCCCC(=O)Nc1cc2nn(-c3ccc(OC)cc3)nc2cc1C	-11	-3	-320	-50	3	nt	nt	nt	nt	nt
O=C(C[C@H]1CC[C@@H]2[C@H](COC[C@@H](O)CN2Cc2ccc(Cl)cc2)O1)NCCc1ccccc1	nt	nt	30	nt	2	nt	nt	nt	nt	nt
Cc1ccccc1-n1c(SCC(=O)Nc2c(C)cccc2C)nc(O)cc1=O	10	-1	9	-8	2	nt	nt	nt	nt	nt
CCc1ccc(NC(=S)Nc2cccc3cnccc23)cc1	64*	83*	-165	92*	-7	10	32	11	2	4
COc1ccc(/C=C2/SC(=S)N(CCCC(=O)N3CCN(C)CC3)C2=O)cc1	69*	54*	16	65*	-32	58*	60*	86*	67*	69*
CCOc1ccc(C(=O)Nc2ccccc2-c2ccccc2)cc1Cl	6	7	6	-4	2	nt	nt	nt	nt	nt
O=C(Nc1ccc(SC(F)(F)F)cc1)c1ccccn1	93*	89*	6	93*	3	86*	94*	87*	61*	38
Cc1ccc(/C=N/Nc2nc3ccccc3s2)o1	83*	90*	-76	97*	-24	84*	84*	99*	81*	48
O=C(CCl)Oc1ccc2occ(C(=O)c3cccs3)c2c1	38	27	14	63*	1	32	30	66*	40	30
O=C(O)COc1ccccc1/C=N/NC(=O)CSc1nnc(-c2ccc(Cl)cc2)n1C1CCCCC1	2	-3	-15	-1	2	nt	nt	nt	nt	nt
CCOc1cc(N2CCOCC2)c(OCC)cc1NC(=O)C(C)C	2	-7	14	8	1	nt	nt	nt	nt	nt
CCOC(=O)c1ccc(N/C=C/C(=O)c2ccccc2)cc1	95*	84*	-469	93*	-135	13	57*	24	67*	9
O=c1cc(-c2ccccc2)[nH]n1-c1ccc([N+](=O)[O-])cc1	25	79*	40	84*	-1	86*	93*	100*	90*	71*
COc1ccc(C)cc1N(C)C(=O)Cc1c(C(=O)O)n(C)c2ccccc12	4	4	11	-28	0	nt	nt	nt	nt	nt
Cc1ccccc1/C=C1\CCCc2ccccc2C1=O	97*	95*	2	88*	0	95*	98*	102*	93*	94*
Cc1ccc(OCC(=O)N2CCCCC2C)c([N+](=O)[O-])n1 (stereo not drawn)	2	2	8	9	-1	nt	nt	nt	nt	nt
SMILES	SENP7 inh	SENP8 block-1	SENP8 block-2	SENP6 block	SENP1 inh	SENP8 confirm	SENP6 conf	SENP7 conf	Casp3 SENP sel	Luc interf
O=C(Nc1cccc(C(F)(F)F)c1)c1csc([C@@H]2O[C@H](CO)[C@@H](O)[C@H]2O)n1	nt	nt	0	nt	-6	nt	nt	nt	nt	nt
COCCN(C(=O)C1CC(=O)N(Cc2ccccc2)C1)c1nc(-c2ccc([N+](=O)[O-])cc2)cs1 (stereo not drawn)	-9	-30	-9	-19	1	nt	nt	nt	nt	nt
O=C(COC(=O)Cc1ccccc1F)Nc1ccc(SC(F)F)cc1	0	-8	4	-8	4	nt	nt	nt	nt	nt
O=C(Cn1nc(C(=O)O)c2ccccc2c1=O)Nc1cccc(S(=O)(=O)N2CCCCCC2)c1	-2	2	5	-13	2	nt	nt	nt	nt	nt
CNc1ncnc2c1ncn2[C@H]1CN(Cc2ccc(F)cc2)C[C@@H](CO)O1	nt	nt	11	nt	1	nt	nt	nt	nt	nt
CSc1ccc(/C=C/c2ccc3cccc(O)c3n2)cc1	36	42	-282	66*	-30	65*	90*	100*	91*	53*
O=C(NCCN1CCC(n2c(=O)[nH]c3ccccc32)CC1)C(c1ccccc1)c1ccccc1	nt	nt	13	nt	2	nt	nt	nt	nt	nt
CNc1nnc(-c2ccncc2)s1	-3	-2	-290	-11	1	nt	nt	nt	nt	nt
CSc1cccc(NC(=O)/C=C/c2ccco2)c1	-4	-6	-23	-4	-18	nt	nt	nt	nt	nt
O=C(O)CCn1nnc(-c2cccs2)n1	-94	-5	1	-9	-1	nt	nt	nt	nt	nt
Cc1ccc(Nc2nc(-c3cccnc3)cs2)cc1C	58*	55*	4	74*	4	10	68*	88*	36	13
COc1ccc(C(=O)Nc2nnc(SCC(=O)Nc3ccc(NC(C)=O)cc3)s2)c(OC)c1	47	-4	-74	22	1	nt	nt	nt	nt	nt
COc1ccc(CCNC(=O)COC(=O)c2ccc(S(=O)(=O)N3CCCC3)cc2)cc1OC	1	-8	18	0	-2	nt	nt	nt	nt	nt
NNC(=O)c1cccc(COc2ccc3c(c2)CCC3)c1	17	44	16	69*	2	68*	61*	88*	45	86*
Cc1cc(NC(=O)COC(=O)c2c(C)nn(-c3ccccc3)c2C)no1	7	7	14	2	0	nt	nt	nt	nt	nt
